Experiments:
[1] = Lipophilicity, log D of compound at pH 7.4 by shake-flask method; format: physicochemical; conditions: buffer
[2] = Tmax in Wistar Hannover rat at 10 mg/kg, po by LC-MS/MS analysis; format: ADME, organism-based; conditions: in vivo
Method in brief: (§1)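 Male Wistar–Han rats in the fed state were dosed orally at 10 mg/kg, as amorphous solid in solution or crystalline solid in suspension, in 2% (v/v) Tween 80 in 0.5% (w/v) methyl cellulose in water. Parameters were calculated from plasma concentration–time data; mean and individual values given (n = 2). Oral F is set against a 1 mg/kg i.v. dose.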

[3] = Volume of distribution at steady state in Wistar Hannover rat at 1 mg/kg, iv by LC-MS/MS analysis; format: ADME, organism-based; conditions: in vivo, read-out: Vdss
[4] = Half life in Wistar Hannover rat at 1 mg/kg, iv by LC-MS/MS analysis; format: ADME, organism-based; conditions: in vivo
[5] = Renal clerance in Wistar Hannover rat at 1 mg/kg, iv by LC-MS/MS analysis; format: ADME, organism-based; conditions: in vivo
[6] = Oral bioavailability in Wistar Hannover rat at 10 mg/kg by LC-MS/MS analysis; format: ADME, organism-based; conditions: in vivo; method in brief: as §1
[7] = AUC (0 to 24 hrs) in Wistar Hannover rat at 10 mg/kg, po administered as ASD form in 2% Tween 80 (v/v) in 0.5% (w/v) methyl cellulose in water formulation by LC-MS/MS analysis; format: ADME, organism-based; conditions: in vivo
[8] = Cmax in Wistar Hannover rat at 10 mg/kg, po administered as ASD form in 2% Tween 80 (v/v) in 0.5% (w/v) methyl cellulose in water formulation by LC-MS/MS analysis; format: ADME, organism-based; conditions: in vivo
Method in brief: (§2)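 Parameters come from plasma concentration–time data as mean and individual values (n = 2); exposure for this form was reported as AUC0–∞. Oral F is referenced to a 1 mg/kg i.v. dose.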

[9] = molecular target: Replicase polyprotein 1ab (Severe acute respiratory syndrome coronavirus 2, UniProt P0DTD1); test: Inhibition of SARS-Cov-2 MPro assessed as inhibition constant by FRET assay
[10] = Cmax in Wistar Hannover rat at 10 mg/kg, po by LC-MS/MS analysis; format: ADME, organism-based; conditions: in vivo; method in brief: as §1
[11] = AUC (0 to 24 hrs) in Wistar Hannover rat at 1 mg/kg, iv by LC-MS/MS analysis; format: ADME, organism-based; conditions: in vivo
[12] = Clearance in Wistar Hannover rat at 1 mg/kg, iv by LC-MS/MS analysis; format: ADME, organism-based; conditions: in vivo
[13] = Tmax in Wistar Hannover rat at 10 mg/kg, po administered as ASD form in 2% Tween 80 (v/v) in 0.5% (w/v) methyl cellulose in water formulation by LC-MS/MS analysis; format: ADME, organism-based; conditions: in vivo; method in brief: as §2
[14] = Passive permeability across apical to basolateral side in dog RRCK cells incubated for 30 mins; format: ADME, cell-based, Canis lupus familiaris; conditions: mdckii-le, 0.5 h
SARS-CoV-2 [15] = test: Antiviral activity against SARS CoV-2 USA_WA1/2020 infected in ACE2 enriched African green monkey Vero E6 cells assessed as reduction in virus-induced cytopathic effect measured after 3 days by celltiter-glo assay; format: functional, organism-based; conditions: Severe acute respiratory syndrome coronavirus 2, USA_WA1/2020, Vero C1008, 72 h
[16] = Metabolic stability in human liver microsome assessed as apparent intrinsic clearance in presence of NADPH incubated for 40 mins by LS-MS/MS analysis; format: ADME; conditions: microsomes
[17] = Oral bioavailability in Wistar Hannover rat at 10 mg/kg administered as ASD form in 2% Tween 80 (v/v) in 0.5% (w/v) methyl cellulose in water formulation by LC-MS/MS analysis; format: ADME, organism-based; conditions: in vivo; method in brief: as §2
[18] = AUC (0 to 24 hrs) in Wistar Hannover rat at 10 mg/kg, po by LC-MS/MS analysis; format: ADME, organism-based; conditions: in vivo; method in brief: as §1
[19] = AUC (0 to 24 hrs) in Wistar Hannover rat at 100 mg/kg, po administered as crystalline MTBE in 10% (v/v) ethanol/10% (v/v) capmul MCM/35% (v/v) PEG400/45% (v/v) Tween 80 formulation by LC-MS/MS analysis; format: ADME, organism-based; conditions: in vivo
in vivo [20] = conditions: Wistar Hannover, rat, po, 1000 mg/kg
in vivo [21] = conditions: Wistar Hannover, rat, po, 100 mg/kg
[22] = AUC (0 to 24 hrs) in Wistar Hannover rat at 100 mg/kg, po administered as crystalline anhydrous form in 2% (v/v) Tween 80/98% 0.5% (w/v) methyl cellulose in water formulation by LC-MS/MS analysis; format: ADME, organism-based; conditions: in vivo
Method in brief: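 Single high oral dose of 100 mg/kg in male Wistar–Han rats in the fed state, given as crystalline suspension in 2% (v/v) Tween 80 in 0.5% (w/v) methylcellulose in water. Parameters were derived from plasma concentration–time data and reported as mean ± S.D. (n = 3) or mean and individual values (n = 2).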

[23] = AUC (0 to 24 hrs) in Wistar Hannover rat at 1000 mg/kg, po administered as crystalline MTBE in 10% (v/v) ethanol/10% (v/v) capmul MCM/35% (v/v) PEG400/45% (v/v) Tween 80 formulation by LC-MS/MS analysis; format: ADME, organism-based; conditions: in vivo
[24] = AUC (0 to 24 hrs) in Wistar Hannover rat at 10 mg/kg, po administered as crystalline MTBE in 10% (v/v) ethanol/10% (v/v) capmul MCM/35% (v/v) PEG400/45% (v/v) Tween 80 formulation by LC-MS/MS analysis; format: ADME, organism-based; conditions: in vivo
in vivo [25] = conditions: Wistar Hannover, rat, po, 10 mg/kg
in vivo [26] = conditions: Wistar Hannover, rat, po, 100 mg/kg; remark: listed apart in the source
in vivo [27] = conditions: Wistar Hannover, rat, po, 1000 mg/kg; remark: listed apart in the source
[28] = Cmax in Wistar Hannover rat at 10 mg/kg, po administered as crystalline form in 2% Tween 80 (v/v) in 0.5% (w/v) methyl cellulose in water formulation by LC-MS/MS analysis; format: ADME, organism-based; conditions: in vivo; method in brief: as §1
[29] = Oral bioavailability in Wistar Hannover rat at 10 mg/kg administered as crystalline form in 2% Tween 80 (v/v) in 0.5% (w/v) methyl cellulose in water formulation by LC-MS/MS analysis; format: ADME, organism-based; conditions: in vivo; method in brief: as §1
[30] = AUC (0 to 24 hrs) in Wistar Hannover rat at 10 mg/kg, po administered as crystalline form in 2% Tween 80 (v/v) in 0.5% (w/v) methyl cellulose in water formulation by LC-MS/MS analysis; format: ADME, organism-based; conditions: in vivo; method in brief: as §1
[31] = Tmax in Wistar Hannover rat at 10 mg/kg, po administered as crystalline form in 2% Tween 80 (v/v) in 0.5% (w/v) methyl cellulose in water formulation by LC-MS/MS analysis; format: ADME, organism-based; conditions: in vivo; method in brief: as §1
SARS-CoV-2 [32] = test: Antiviral activity against SARS CoV-2 infected in African green monkey Vero E6 cells; format: functional, organism-based; conditions: Severe acute respiratory syndrome coronavirus 2, Vero C1008

Compound | logD [1] | Ki [9] [nM] | permeability [14] | EC50 (SARS-CoV-2 [15]) [nM] | CLH(app) [16] [µL/min/mg] | other results
COC(=O)N[C@H](C(=O)N1C[C@H](C(F)(F)F)C[C@H]1C(=O)N[C@H](C#N)C[C@@H]1CCCNC1=O)C(C)C | 0.7 | 1.13 | 0.63 10^-6 cm/s | 78.9 | < 7.12 | Tmax [2]: 22.8 min; Vd [3]: 0.55 L/kg; half-life [4]: 114 min; CL renal [5]: 7.6 mL/min/kg; bioavailability [6]: 7.7%; AUC(0-t) [7]: 380 ng·h/mL; Cmax [8]: 177 ng/mL; Cmax [10]: 310 ng/mL; AUC(0-t) [11]: 467 ng·h/mL; clearance [12]: 35.6 mL/min/kg; Tmax [13]: 22.8 min; bioavailability [17]: 8.1%; AUC(0-t) [18]: 359 ng·h/mL
CC(C)(C)[C@H](NC(=O)C(F)(F)F)C(=O)N1C[C@H]2[C@@H]([C@H]1C(=O)N[C@H](C#N)C[C@@H]1CCNC1=O)C2(C)C | 1.9 |  | 1.03 10^-6 cm/s | 81.4 |  | AUC(0-t) [19]: 68300 ng·h/mL; Tmax (in vivo [20]): 1 h; Tmax (in vivo [21]): 45 min; AUC(0-t) [22]: 18000 ng·h/mL; AUC(0-t) [23]: 746 µg·h/mL; AUC(0-t) [24]: 3190 ng·h/mL; Tmax (in vivo [25]): 1.5 h; Tmax (in vivo [26]): 1.4 h; Cmax (in vivo [27]): 88.3 µg/mL
CC(C)(C)[C@H](NC(=O)C(F)(F)F)C(=O)N1C[C@H](OC(F)F)C[C@H]1C(=O)N[C@H](C#N)C[C@@H]1CCNC1=O | 1.2 | 2.83 | 1.25 10^-6 cm/s | 193 | < 7.12 | Vd [3]: 1.05 L/kg; Cmax [28]: 272 ng/mL; half-life [4]: 306 min; CL renal [5]: 4.5 mL/min/kg; bioavailability [29]: 11.9%; AUC(0-t) [7]: 212 ng·h/mL; Cmax [8]: 92.8 ng/mL; AUC(0-t) [30]: 599 ng·h/mL; AUC(0-t) [11]: 502 ng·h/mL; clearance [12]: 33.1 mL/min/kg; Tmax [31]: 30 min; Tmax [13]: 45 min; bioavailability [17]: 4.2%
COC(=O)N[C@H](C(=O)N1C[C@H](C(F)(F)F)C[C@H]1C(=O)N[C@H](C#N)C[C@@H]1CCNC1=O)C(C)C | 0.9 | 13.3 | 0.5 10^-6 cm/s | 488 | < 7.12 | 
COC(=O)N[C@H](C(=O)N1C[C@H](OC(F)(F)F)C[C@H]1C(=O)N[C@H](C#N)C[C@@H]1CCNC1=O)C(C)(C)C | 1 | 0.63 | 2.05 10^-6 cm/s | 141 | < 7.12 | Tmax [2]: 15 min; Vd [3]: 0.87 L/kg; half-life [4]: 360 min; CL renal [5]: 8.1 mL/min/kg; bioavailability [6]: 8.6%; Cmax [10]: 358 ng/mL; AUC(0-t) [11]: 650 ng·h/mL; clearance [12]: 25.4 mL/min/kg; AUC(0-t) [18]: 559 ng·h/mL
COC(=O)N[C@H](C(=O)N1C[C@H](C(F)(F)F)C[C@H]1C(=O)N[C@H](C#N)C[C@@H]1CCCNC1=O)C(C)(C)C | 1.2 | 0.17 | 0.4 10^-6 cm/s | 46.2 | 9.5 | 
COC(=O)N[C@H](C(=O)N1C[C@H]2[C@@H]([C@H]1C(=O)N[C@H](C#N)C[C@@H]1CCNC1=O)C2(C)C)C(C)(C)C | 1.2 |  | 0.61 10^-6 cm/s |  | 8.1 | 
COC(=O)N[C@H](C(=O)N1C[C@H](C(F)(F)F)C[C@H]1C(=O)N[C@H](C#N)C[C@@H]1CC(O)NC1=O)C(C)(C)C (stereo not given in full) |  | 13 |  |  |  | EC50 (SARS-CoV-2 [32]): 1650 nM
CC(C)(C)[C@H](NC(=O)C(F)(F)F)C(=O)N1C[C@H](OC(F)(F)F)C[C@H]1C(=O)N[C@H](C#N)C[C@@H]1CCNC1=O | 1.7 | 0.71 | 1.12 10^-6 cm/s | 80.9 | < 9.42 | 
CNC(=O)N[C@H](C(=O)N1C[C@H]2[C@@H]([C@H]1C(=O)N[C@H](C#N)C[C@@H]1CCNC1=O)C2(C)C)C(C)(C)C | 0.77 |  | 0.62 10^-6 cm/s |  | < 7.12 | 
CC(C)(C)[C@H](NC(=O)C(F)(F)F)C(=O)N1C[C@H](C(F)(F)F)C[C@H]1C(=O)N[C@H](C#N)C[C@@H]1CCNC1=O | 1.4 | 4.46 | 0.71 10^-6 cm/s | 65.5 | 13 | 
COC(=O)N[C@H](C(=O)N1C[C@H](OC(F)F)C[C@H]1C(=O)N[C@H](C#N)C[C@@H]1CCNC1=O)C(C)(C)C | 0.6 | 3.88 | 0.76 10^-6 cm/s | 450 | < 7.12 | 

From ChEMBL document CHEMBL5576048, “A Second-Generation Oral SARS-CoV-2 Main Protease Inhibitor Clinical Candidate for the Treatment of COVID-19” (J Med Chem, 2024)
